Here are results for one compound from ChEMBL document CHEMBL4316619 (Bioorg Med Chem Lett, 2019).

The term Cmax denotes the highest concentration seen after dosing. The term AUC(0-inf) denotes total exposure, with the tail of the curve extrapolated.

Common to all, as to type: ADME, organism-based
A short description of series [1]: Terminal half life in C57BL/6 mouse liver at 30 mg/kg, ip. Particulars: read-out: beta t1/2 (converted). The gist of the method: (§1)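 Male C57BL/6 mice, single intraperitoneal 30 mg/kg dose, N=3. Plasma, liver and lung concentrations followed over time to give concentration-time profiles, from which Tmax, Cmax, terminal t1/2, AUClast and AUCINF were derived.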
Series [2] is described as follows: Cmax in C57BL/6 mouse lung at 30 mg/kg, ip. Further details: dose 30 mg/kg, route intraperitoneal. A digest of the protocol: (§2)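 Male C57BL/6 mice received a single intraperitoneal dose of 30 mg/kg (N=3). Compound concentrations were followed over time in plasma, liver and lung. Tmax, Cmax, terminal t1/2, AUClast and AUCINF were derived from the mean concentration-time profiles.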

The nature of series [3]: AUC (infinity) in C57BL/6 mouse lung at 30 mg/kg, ip. Further details: dose 30 mg/kg, route intraperitoneal, time infinity. A digest of the protocol:
as §2

Series [4] is described as follows: Drug level in C57BL/6 mouse liver at 30 mg/kg, ip measured at 12 hrs. The conditions noted are these: in vivo. A digest of the protocol: as §2
Series [5] in a line: Drug level in C57BL/6 mouse liver at 30 mg/kg, ip measured at 1 hrs. The conditions noted are these: in vivo. The gist of the method:
as §2

A short description of series [6]: Drug level in C57BL/6 mouse plasma at 30 mg/kg, ip measured at 0.25 hrs. The gist of the method:
as §1

With `COc1cc(-c2ccnc3c2c(C)nn3-c2ccc(C(F)(F)F)cc2)ccc1O`, in series [1], the half-life was 4.7 h. This compound also had a Cmax in series [2] of 18600 ng/mL. For the same compound, the AUC(0-inf) in series [3] was determined as 53900 ng·h/mL. Moreover, the Drug uptake amounted to 1984 nmol/kg in series [4] and 44487 nmol/kg in series [5]. In series [6], the concentration at 0.25 h was 6.1 µM.
